Data reported in ChEMBL document CHEMBL1148551, “Synthesis and biological evaluation of novel heterocyclic quinones as inhibitors of the dual specificity protein phosphatase CDC25C” (Bioorg Med Chem Lett, 2006).

Assays:
DU-145 = experiment: Antiproliferative activity against human androgen-independent prostate carcinoma DU145 cell line by colorimetric assay; type: functional, cell-based
How it was run: (§1)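 WST1 tetrazolium salt cleavage by mitochondrial dehydrogenases in viable cells, colorimetric read-out. IC50 given as mean ± SEM from at least two experiments, with four or eight determinations per tested concentration.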

[1] = target: T1, M-phase inducer phosphatase 3 (Homo sapiens, UniProt P30307); experiment: Inhibitory activity against recombinant CDC25C
T1 sequence (P30307 whole entry): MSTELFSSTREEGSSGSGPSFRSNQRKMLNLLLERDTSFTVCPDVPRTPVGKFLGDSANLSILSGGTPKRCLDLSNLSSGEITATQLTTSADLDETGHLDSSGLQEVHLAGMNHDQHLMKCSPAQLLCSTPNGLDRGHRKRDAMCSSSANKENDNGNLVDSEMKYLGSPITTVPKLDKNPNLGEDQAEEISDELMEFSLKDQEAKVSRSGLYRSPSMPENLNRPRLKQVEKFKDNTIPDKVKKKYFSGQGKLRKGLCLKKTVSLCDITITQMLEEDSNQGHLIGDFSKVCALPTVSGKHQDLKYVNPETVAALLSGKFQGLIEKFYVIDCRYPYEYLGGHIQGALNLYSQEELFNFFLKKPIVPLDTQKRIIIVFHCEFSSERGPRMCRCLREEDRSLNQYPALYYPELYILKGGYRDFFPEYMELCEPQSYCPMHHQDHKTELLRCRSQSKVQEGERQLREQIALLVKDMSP
How it was run: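 Recombinant maltose binding protein (MBP)-CDC25C fusion enzyme, with 3-O-methylfluorescein phosphate (OMFP) as substrate. IC50 given as mean ± SEM from at least two, usually three, independent experiments.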

MIA PaCa-2 = experiment: Antiproliferative activity against human pancreatic carcinoma Mia PaCa2 cell line by colorimetric assay; type: functional, cell-based; how it was run: as §1

| Structure (SMILES) | IC50 (DU-145) [µM] | IC50 [1] [µM] | IC50 (MIA PaCa-2) [µM] |
| --- | --- | --- | --- |
| CCc1nc2c(o1)C(O)=C/C(=N\CCN(C)C)C2=O | 0.22 | 0.13 | 0.44 |
| CN(C)CC/N=C1\C=C(O)c2cn(C)cc2C1=O | – | 81 | – |
| CN(C)CC/N=C1\C=C(O)c2nn(-c3ccccc3)cc2C1=O | – | 12 | – |
| O=C1C(Cl)=C(NCCN2CCOCC2)C(=O)c2ncccc21 | 2.3 | – | 2.5 |
| Cc1nc2c(s1)C(O)=C/C(=N\CCN(C)C)C2=O | 0.11 | 0.15 | 0.18 |
| CCc1nc2c(o1)C(=O)C(NCCN(C)C)=CC2=O | 0.22 | 0.13 | 0.44 |
| CCc1nc2c([nH]1)C(=O)/C(=N/CCN(C)C)C=C2O | > 10 | 12 | 18 |
| CC1=CC(=O)c2ccccc2C1=O [MENADIONE] | 11 | – | 6.2 |

Second part, the compound after the results:

| IC50 (DU-145) [µM] | IC50 [1] [µM] | IC50 (MIA PaCa-2) [µM] | Structure (SMILES) |
| --- | --- | --- | --- |
| 0.21 | 0.23 | 0.15 | CN(C)CC/N=C1\C=C(O)c2oc(-c3ccccc3)nc2C1=O |
| > 10 | 17 | 12 | CN(C)CC/N=C1\C=C(O)c2[nH]c(-c3ccccc3)nc2C1=O |
| 0.21 | 0.23 | 0.15 | CN(C)CC/N=C1\C=C(O)c2nc(-c3ccccc3)oc2C1=O |
| – | 12 | – | CN(C)CC/N=C1\C=C(O)c2cn(-c3ccccc3)nc2C1=O |
